Results on 97 compounds are retold here after ChEMBL document CHEMBL4513216, “Probing the Open Global Health Chemical Diversity Library for Multistage-Active Starting Points for Next-Generation Antimalarials” (ACS Infect Dis, 2020).

SMILES strings stand for the structures.

The data set is described as follows: Toxicity liver stage against HepG2, at 10uM. It counts as cell-based. Details: test concentration 10 uM, cell line HepG2-A16-CD81EGFP. The settings on record: human, HepG2-A16-CD81EGFP cells; read-out: INHIBITION
The procedure, abridged:
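Uninfected HepG2-A16-CD81EGFP cells, 3 × 10^3 per well, 1536-well, plated on prespotted compound at 10 μM final, parasite-free screening media added to match infected plates; puromycin 10 μM positive, DMSO 0.5% negative; run in parallel with 48 h PbLuc assay at 37 °C, 5% CO2; viability by CellTiter-Glo luminescence, normalized to controls.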
As to `Cn1cc(-c2cnc(N3CCOCC3)nc2)cc1C(=O)O`, the cytotoxicity at 10 µM is -14.6%.
The value for `COc1ccc(C2(NC(=O)CCn3cncn3)CCCCC2)cc1` was -3.12%; that for `CN1CCN2C(=O)N(C3CCOCC3)C[C@H]2C1` was 0.523%; that for `O=C(c1cn(-c2ccc(C(F)(F)F)cn2)nn1)N1CCCCCC1` was -57.4%.
The value for `Clc1cnccc1N1CCC(OC2CCOCC2)CC1` was -0.439%; that for `NC(=O)CCN1C(=O)CC(Cc2ccc(F)cc2)C1=O` (configuration not stated) was -4.89%; that for `CC(C)n1ncc2c1NC(=O)CC21C(=O)Nc2c(Br)cc(Cl)cc21` (configuration not stated) was 5.99%.
The value for `O=C(NCCOc1ccc(F)c(F)c1)NCc1ccncc1` was -8.25%; that for `O=C1NCCCCC1SCc1coc(-c2ccccc2)n1` (configuration not stated) was 11.6%; that for `CCn1ccnc1CN(C)C(C(=O)O)c1ccc(C(C)(C)C#N)cc1` (configuration not stated) was -9.1%.
For the compound `CSc1cccc(NC(=O)Nc2c(O)oc3ccccc3c2=O)c1`, the cytotoxicity at 10 µM was 4.45%.
In the case of `CCn1cc(CN2CCCC(CO)(CCc3ccccc3)C2)c(C)n1` (configuration not stated) it was -4.63%; in that of `O=S(=O)(CC1CC1)c1ncc(CN2CCOCC2)n1CC1CCCO1` (configuration not stated), -3.06%.
For `Cn1cc(CN2CC3(CCN(C(=O)c4ccoc4)C3)C2)cn1`, the cytotoxicity at 10 µM is -8.45%.
With `CN(C)CCCn1ccnc1C1CCN(c2cccc(C(=O)O)n2)CC1`, the cytotoxicity at 10 µM amounted to 6.87%.
On to `COCC(=O)N1CCCC1c1cccc(C)c1C` (configuration not stated), for which the cytotoxicity at 10 µM is -1.32%.
In the case of `C[C@@H]1CN(C(=O)C2CCS(=O)(=O)CC2)C[C@@]1(O)C1CC1` it was 3.99%.
The value for `CNC(=O)CN(C)c1nc(-c2ccncc2)nc2c1CCN(C(C)=O)C2` was -5.13%; that for `Cc1noc(C2CCCN(CC(=O)N3CCc4ccccc4C3)C2)n1` (configuration not stated) was -19.3%; that for `Cc1ccc(S(=O)(=O)N2CCC(O)(CN(C)C)C2)cc1` (configuration not stated) was -7.02%.
As to `CC(NCCCC#N)c1ccc(-c2cccnc2)cc1` (configuration not stated), the cytotoxicity at 10 µM was found to be 11.3%.
In the case of `Cc1oc(C(=O)Nc2cccc(Cl)c2C)cc1S(N)(=O)=O` it was 7.46%; in that of `Cn1ccnc1CN1CCN(CC(O)c2cc(F)ccc2F)CC1` (configuration not stated), -13.8%.
The value for `CC(=O)N1CCN(C(=O)C2SCCc3sccc32)CC1` (configuration not stated) was -11.5%; that for `O=C(C1CCCO1)N1CCC(c2nc(-c3ccccc3)n[nH]2)CC1` (configuration not stated) was -10.9%.
Turning to `COCCNC(=O)c1cn(C(C)(C)C)c2ncccc12`, the cytotoxicity at 10 µM amounted to 2.74%.
As for `CCN(CC)c1ncc(Cl)c(C(=O)NC2CCC(O)CC2)n1` (configuration not stated), the cytotoxicity at 10 µM was -43.5%.
In the case of `CCOCC1CN(C(=O)CS(C)(=O)=O)Cc2cnn(C)c21` (configuration not stated) it was -6.63%; in that of `NC(=O)Cn1ccc(NC(=O)C2(c3cccc(Cl)c3)CC2)n1`, 0.217%; in that of `COc1c(CNCCNC(=O)c2ccc(C)cc2)c(C)nn1C`, -3.39%.
In the case of `CN1CCN2C(=O)N(c3ccccc3)C[C@H]2C1`, the cytotoxicity at 10 µM worked out at 3.7%.
The value for `Nc1cc(CCCNC(=O)NC2CCCC2)nn1-c1ccccc1` was -18.9%; that for `Cc1ccc(CN2CCCC3(CCN(S(=O)(=O)N(C)C)C3)C2)o1` (configuration not stated) was 7.49%; that for `Cc1cnn(CC2CCCCN2c2nn3cc(C)nc3s2)c1` (configuration not stated) was -18.4%.
As for `Cc1ccoc1C(=O)N1CCC(n2cc(CO)nn2)CC1`, the cytotoxicity at 10 µM was -1.52%.
With `Cc1cnn(C2CCCN(C(=O)c3cnc4ccccc4n3)C2)c1` (configuration not stated), the cytotoxicity at 10 µM was -10.7%.
The value for `O=C(CC1CCCC1)N1CCC2(CCN2Cc2ccc(F)cc2)C1` (configuration not stated) was -5.66%; that for `CCc1cnc(NCC(CC)N2CCOCC2)nc1` (configuration not stated) was 12.8%.
As for `CC(C)N(C)C(=O)C1=NOC2(CCN(C(=O)c3ccnnc3)C2)C1` (configuration not stated), the cytotoxicity at 10 µM is -119%.
In the case of `Cc1nc(CN2CCO[C@@H]3CC(COc4ccccn4)C[C@H]32)cs1` (some centres not stated) it was 8.57%.
The value for `O=C(c1ccnnc1)N1CCN(Cc2cccnc2)c2ncccc2C1` was 0.121%; that for `O=C(NCC(=O)N1CCCC(c2ccccc2)CC1)c1ccoc1` (configuration not stated) was -4.31%; that for `O=C(NCc1ccccc1CN1CCCC1=O)Nc1nccs1` was 9.66%.
Consider `O[C@@H]1C[C@@H](c2nc(-c3ccccc3)no2)N(CC2CCCCC2)C1`, for which the cytotoxicity at 10 µM is -2.74%.
The value for `Cn1cc(CN2C[C@@H]3COC[C@]3(COc3ccc(C#N)cn3)C2)cn1` was -11.3%; that for `COc1ccc2cc(C(=O)NCCc3nc(C)no3)[nH]c2c1` was 9.63%.
In the case of `CCC(CC)NC(=O)CN1CCN(C(=O)N(C)C)CC1` it was -3.7%.
Consider `O=C(NCc1ccco1)c1cc(N2CC[C@@H](O)C2)ccn1`, for which the cytotoxicity at 10 µM was -2.93%.
As to `CNC(=O)Cc1noc(-c2cc3c(s2)CCCC3)n1`, the cytotoxicity at 10 µM was 0.403%.
In the case of `Cc1cc(C(=O)N2CCC(Nc3cccnn3)CC2)no1` it was -0.0225%; in that of `Nc1nc2nc(C3CCCN(C(=O)c4cnccn4)C3)ccc2s1` (configuration not stated), -16%.
The value for `COc1ccccc1C(C)(C)NC(=O)NC1CCC(O)CC1` (configuration not stated) was -3.6%; that for `Cc1noc2ncc(C(=O)N(CC3CCOC3)C3CC3)cc12` (configuration not stated) was -6.64%.
As for `Cc1ccc(CN2CCCn3cnc(COCC4CC4)c3C2)o1`, the cytotoxicity at 10 µM came out at 8.82%.
As to `O=C(c1ccncc1)N1CCC2(CC1)C(=O)Nc1ccccc12`, the cytotoxicity at 10 µM was -146%.
In the case of `Cc1ccc(S(=O)(=O)NC(=O)COc2ccc(CC#N)cc2)s1` it was 2.52%; in that of `CN(C)CCC1CCCCN1Cc1cnn(C)c1C1CC1` (configuration not stated), 2.84%; in that of `Cc1ncsc1CN1C[C@H](C(=O)NCC2CC2)[C@@H]2CCO[C@@H]2C1`, -3.17%.
Turning to `Cc1cnn(CCNCC(O)COc2ccc3ccccc3c2)c1` (configuration not stated), the cytotoxicity at 10 µM was -6.31%.
In the case of `COCCCC1CCCCN1S(=O)(=O)c1cccc(C#N)c1` (configuration not stated) it was -133%; in that of `N#Cc1c(CN2CCCCC2Cn2cncn2)cn2ccccc12` (configuration not stated), 3.06%; in that of `CC1CCCCN1C(=O)c1ccn(COc2ccc(F)cc2)n1` (configuration not stated), 4.7%.
In the case of `COC(=O)CNC(=O)c1nc(Cl)sc1C(C)C`, the cytotoxicity at 10 µM came out at 1.34%.
In the case of `O=c1[nH]nc(SCC2CCCO2)n1C1CC1` (configuration not stated) it was 0.0288%; in that of `CCCc1cc(C(=O)N(Cc2cccnc2)C[C@@H]2CCC(=O)N2)no1`, 6.82%; in that of `Cc1noc([C@@H]2C[C@H]3OCC[C@H]3N(S(=O)(=O)N(C)C)C2)n1`, -122%.
The value for `CC(C)(C)n1ncc(NCC(O)c2ccccc2C(F)(F)F)c(Cl)c1=O` (configuration not stated) was 53.6%.
Turning to `O=C(NCc1nccn1CCc1ccccc1)NCC1(O)CCC1`, the cytotoxicity at 10 µM was -2.97%.
In the case of `COc1ccc(CN2CCCCC2c2n[nH]cc2-c2cc(C)no2)cc1` (configuration not stated) it was 20.8%; in that of `C[C@@H]1CN(CCOc2ccc(Cl)cc2)CC[C@@]1(O)C1CCOCC1`, 19.4%.
In the case of `COc1cc(N2CCC3(CCN(Cc4csc(C)n4)C3)CC2)ncn1` it was -118%.
In the case of `CCNc1ncc(C(=O)N2CCOC(CCCc3ccccc3)C2)cn1` (configuration not stated) it was 79.2%; in that of `CCN(CCNCc1cccc(C#N)c1)C1CC1`, -11.3%.
Turning to `CC(NC(=O)NCc1cccnc1N1CCCCC1)c1nccs1` (configuration not stated), the cytotoxicity at 10 µM was -7.95%.
`CC[C@H]1CN2CC[C@H]1C[C@@H]2CNC(=O)Nc1ccc(Br)cc1`: the cytotoxicity at 10 µM worked out at 1.08%.
The value for `Cn1ccnc1CN1CCN(CCOc2ccccc2C#N)CC1` was -14.9%.
With `O=C(c1cccnc1)N1CCOC(Cc2ccccc2Cl)C1` (configuration not stated), the cytotoxicity at 10 µM is 2.12%.
On to `CN1C[C@H]2N(c3ncccn3)CCC[C@@]2(C(=O)NCC2CC2)C1`, for which the cytotoxicity at 10 µM is -103%.
In the case of `Cn1nnc2c1CCN(C(=O)CC1CC1)C2COCCN1CCCC1` (configuration not stated) it was 17.4%.
The value for `COc1ccc(C(C)NCc2ccsc2)cc1Cn1cccn1` (configuration not stated) was 7.86%; that for `CCOCC1CN(Cc2cccnc2)Cc2nn(C)cc21` (configuration not stated) was -81.6%.
In the case of `CC(C)C(C(=O)N1CCN(Cc2cscn2)CC1)n1cncn1` (configuration not stated) it was 7.89%; in that of `CN(C)CCN1CC(C(=O)NCc2ccc(C#N)cc2)CC1=O` (configuration not stated), -6.02%.
`CCNc1ccnc(N2Cc3cnn(Cc4ccc(F)cc4)c3C2)n1`: the cytotoxicity at 10 µM was found to be 10%.
In the case of `Cc1nn(C)cc1-c1cc(C(=O)N2CCc3ncc(Cl)cc3C2)on1`, the cytotoxicity at 10 µM was -4.96%.
The value for `c1cc(CNc2nnc(Cc3ccsc3)o2)cs1` was 0.369%.
In the case of `Cc1ncc2c(n1)CCCC2NC(=O)c1cnn(Cc2ccccc2)c1` (configuration not stated) it was -4.49%; in that of `O=C(C1CCOC1)N1CCN(CC(F)(F)F)c2ccccc21` (configuration not stated), -5.74%; in that of `CS(=O)(=O)N1CCOCC2(CN(Cc3ccco3)CCO2)C1` (configuration not stated), -5.04%.
In the case of `Cc1cc(C(=O)N2CCN[C@H](C)C2)c2ccc(F)cc2n1` it was 13.7%; in that of `O=C(CS(=O)(=O)c1ccc(Cl)cc1)NC1CCCc2ccccc21` (configuration not stated), 1.03%; in that of `Cc1cc(C(=O)N2CCCC2c2noc(C(C)C)n2)c(C)o1` (configuration not stated), -3.54%.
As to `OCCc1ncnn1Cc1cccc(Cl)c1`, the cytotoxicity at 10 µM stood at 18.2%.
The value for `O=C(c1coc(-c2ccccc2)n1)N1CCS(=O)(=O)CC1` was 11.4%; that for `CCS(=O)(=O)N1CCCCC1c1nc(CC(C)C)no1` (configuration not stated) was 0.253%; that for `CC(C)N1CCN(C(=O)Nc2cnn(CC(N)=O)c2)CC1` was -12.2%.
The value for `O=C(Nc1cnccn1)[C@@H]1C[C@H]2OCC[C@H]2N(Cc2ccsc2)C1` was -2.31%.
